Data as given in ChEMBL document CHEMBL1137321, “Identification of small molecule agonists of the orphan nuclear receptors liver receptor homolog-1 and steroidogenic factor-1” (J Med Chem, 2006).
pEC50: −log10 of the molar value. The source made the active and inactive calls. The calls are words filed in the database; no cut-off is given here.

Columns and labels:
[1] = molecular target: T1, Nuclear receptor subfamily 5 group A member 2 (Homo sapiens, UniProt O00482); assay: Binding affinity to human LRH1 relative to 3-(E-Oct-4-en-4-yl)-1-phenylamino-2-phenyl-cis-bicyclo[3.3.0]oct-2-ene by FRET-based peptide recruitment assay
Procedure, shortened: (§1)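 The apo-receptor starts with 1 equiv of bound phospholipid. EC50 determined, n = 3. Relative efficacy is normalized to the reference agonist at ±5%.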

[2] = molecular target: T1, Nuclear receptor subfamily 5 group A member 2; assay: Binding affinity to human LRH1 by FRET-based peptide recruitment assay; procedure, shortened: as §1
[3] = molecular target: T2, Steroidogenic factor 1 (Homo sapiens, UniProt Q13285); assay: Binding affinity to human SF1 by FRET-based peptide recruitment assay
Procedure, shortened: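 FRET assay measuring recruitment of a DAX-1 peptide (aa 1-23) to human SF-1. The apo-receptor starts with 1 equiv of bound phospholipid. Relative efficacy is normalized to the reference agonist at ±5%.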

[4] = molecular target: T2, Steroidogenic factor 1; assay: Binding affinity to human SF1 relative to 3-Hexyl-1-phenylamino-2-phenyl-cis-bicyclo[3.3.0]oct-2-ene1 by FRET-based peptide recruitment assay
Procedure, shortened: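 FRET assay measuring recruitment of a DAX-1 peptide (aa 1-23) to human SF-1. The apo-receptor starts with 1 equiv of bound phospholipid. EC50 determined, n = 3. Relative efficacy is normalized to the reference agonist at ±5%.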

[5] = molecular target: T1, Nuclear receptor subfamily 5 group A member 2; assay: Agonist activity at human LRH1 assessed as induction of SHP mRNA expression in HepG2 cells at 10 uM; format: functional, cell-based
Procedure, shortened: (§2)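 Human liver cells (HepG2 cells or primary hepatocytes) treated with 10 µM compound; SHP mRNA expression quantified by quantitative PCR.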

[6] = molecular target: T1, Nuclear receptor subfamily 5 group A member 2; assay: Agonist activity at human LRH1 expressed in CV1 cells assessed as SHP reporter gene transactivation by luciferase assay; format: functional, cell-based, CV-1
[7] = molecular target: T1, Nuclear receptor subfamily 5 group A member 2; assay: Agonist activity at human LRH1 assessed as induction of SHP mRNA expression in human primary hepatocytes at 10 uM; format: functional, cell-based; conditions: Hepatocyte; procedure, shortened: as §2

T1 sequence (O00482 whole entry): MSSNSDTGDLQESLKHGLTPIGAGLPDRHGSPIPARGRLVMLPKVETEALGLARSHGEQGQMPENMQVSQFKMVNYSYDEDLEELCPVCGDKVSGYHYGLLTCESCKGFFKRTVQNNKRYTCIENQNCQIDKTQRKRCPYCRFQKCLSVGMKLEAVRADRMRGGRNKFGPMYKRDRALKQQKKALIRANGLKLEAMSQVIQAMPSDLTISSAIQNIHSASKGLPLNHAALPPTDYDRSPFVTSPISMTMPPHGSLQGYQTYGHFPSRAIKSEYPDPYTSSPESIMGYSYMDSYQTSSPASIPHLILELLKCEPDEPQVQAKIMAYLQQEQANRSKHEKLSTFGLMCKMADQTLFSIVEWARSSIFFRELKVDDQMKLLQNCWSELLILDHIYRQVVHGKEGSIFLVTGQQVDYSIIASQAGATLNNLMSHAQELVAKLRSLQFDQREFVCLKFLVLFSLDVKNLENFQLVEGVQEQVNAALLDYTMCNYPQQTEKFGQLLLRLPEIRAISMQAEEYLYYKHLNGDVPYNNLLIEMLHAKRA
T2 sequence (Q13285 whole entry, the tested form may be a part): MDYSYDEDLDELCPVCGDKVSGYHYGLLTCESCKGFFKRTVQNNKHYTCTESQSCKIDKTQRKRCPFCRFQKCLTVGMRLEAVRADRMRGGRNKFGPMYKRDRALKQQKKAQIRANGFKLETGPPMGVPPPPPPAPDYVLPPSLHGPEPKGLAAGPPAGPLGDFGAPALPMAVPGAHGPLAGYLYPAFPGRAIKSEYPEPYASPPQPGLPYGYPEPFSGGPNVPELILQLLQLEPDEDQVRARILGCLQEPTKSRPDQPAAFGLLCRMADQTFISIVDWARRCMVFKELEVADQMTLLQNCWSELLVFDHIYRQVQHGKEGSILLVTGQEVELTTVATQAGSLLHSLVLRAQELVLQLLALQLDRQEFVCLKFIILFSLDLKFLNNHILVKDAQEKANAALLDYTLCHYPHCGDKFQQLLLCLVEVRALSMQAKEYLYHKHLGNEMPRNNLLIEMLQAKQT

| Compound | Efficacy [1] [%] | pEC50 [2] | pEC50 [3] | Efficacy [4] [%] | Activity [5] | pEC50 [6] | Activity [7] |
| --- | --- | --- | --- | --- | --- | --- | --- |
| CCCCCCC1=C(c2ccccc2)[C@]2(Nc3ccc(I)cc3)CCC[C@@H]2C1 (relative stereo) |  | < 5.00 | < 5.00 |  |  |  |  |
| CCCCCCCCC(C)C1=C(c2ccccc2)[C@]2(Nc3ccccc3)CCC[C@@H]2C1 (relative stereo) | 25 | 6.49 | 6.89 | 95 |  |  |  |
| CCCCC/C=C(\CCCCC)C1=C(c2ccccc2)[C@]2(Nc3ccccc3)CCC[C@@H]2C1 (relative stereo) |  | < 5.00 | 7.85 | 30 |  |  |  |
| CCCCCCCCCCCCC1=C(c2ccccc2)[C@]2(Nc3ccccc3)CCC[C@@H]2C1 (relative stereo) |  | < 5.00 | < 5.00 |  |  |  |  |
| CC/C=C(\CC)C1=C(c2ccccc2)[C@]2(Nc3ccccc3)CCC[C@@H]2C1 (relative stereo) | 50 | 5.85 | 6.10 | 80 |  |  |  |
| CCCCCCC1=C(c2ccccc2)[C@]2(Nc3ccc(C(C)(C)C)cc3)CCC[C@@H]2C1 (relative stereo) |  | < 5.00 | < 5.00 |  |  |  |  |
| CCCCCCC1=C(c2ccccc2)[C@]2(Nc3ccc(OC(F)(F)F)cc3)CCC[C@@H]2C1 (relative stereo) |  | < 5.00 | < 5.00 |  |  |  |  |
| c1ccc(N[C@@]23CCC[C@@H]2CC(C2CCCCC2)=C3c2ccccc2)cc1 (relative stereo) | 25 | 6.64 | 6.74 | 65 |  |  |  |
| CCCCCCC1=C(c2ccccc2)[C@]2(Nc3cccc(F)c3)CCC[C@@H]2C1 (relative stereo) | 45 | 6.48 | 6.25 | 70 |  |  |  |
| CC1=C(c2ccccc2)[C@]2(Nc3ccccc3)CCC[C@@H]2C1 (relative stereo) | 20 | 5.68 | < 5.00 |  |  |  |  |
| CCCCCCC1=C(c2ccccc2)[C@]2(Nc3cccc4ccccc34)CCC[C@@H]2C1 (relative stereo) | 45 | 5.92 | < 5.00 |  |  |  |  |
| CCC/C=C(\CCC)C1=C(c2ccc(Br)cc2)[C@]2(Nc3ccccc3)CCC[C@@H]2C1 (relative stereo) | 70 | 6.80 | 6.77 | 35 |  |  |  |
| CCC/C=C(\CCC)C1=C(c2ccccc2)[C@]2(Nc3ccccc3)CCC[C@@H]2C1 (relative stereo) |  | 6.37 |  | 50 | Active | 6.00 | Active |
| CCCCCCC1=C(c2ccccc2)[C@]2(Nc3ccc(Cl)cc3)CCC[C@@H]2C1 (relative stereo) | 15 | 6.00 | 6.15 | 25 |  |  |  |

Stronger by pEC50 [2], values ahead:

| Efficacy [1] [%] | pEC50 [2] | pEC50 [3] | Efficacy [4] [%] | Activity [5] | pEC50 [6] | Activity [7] | Compound |
| --- | --- | --- | --- | --- | --- | --- | --- |
| 35 | 6.82 | 6.92 | 55 |  |  |  | c1ccc(N[C@@]23CCC[C@@H]2CC(c2ccccc2)=C3c2ccccc2)cc1 (relative stereo) |
| 115 | 7.00 | 6.85 | 45 |  |  |  | CCC/C=C(\CCC)C1=C(c2cccc(OC)c2)[C@]2(Nc3ccccc3)CCC[C@@H]2C1 (relative stereo) |
| 15 | 7.05 | < 5.00 |  |  |  |  | CCC/C=C(\CCC)C1=C(C)[C@]2(Nc3ccccc3)CCC[C@@H]2C1 |
| 45 | 7.15 | 6.89 | 90 |  |  |  | CCCCC(C)C1=C(c2ccccc2)[C@]2(Nc3ccccc3)CCC[C@@H]2C1 (relative stereo) |
| 55 | 7.22 | 6.89 | 30 |  |  |  | CCC/C=C(\CCC)C1=C(c2ccc3ccccc3c2)[C@]2(Nc3ccccc3)CCC[C@@H]2C1 (relative stereo) |
| 45 | 7.47 |  |  |  |  |  | CCCCCCC1=C(c2ccccc2)[C@]2(Nc3ccccc3)CCC[C@@H]2C1 (relative stereo) |
| 30 | 7.52 | 7.96 | 20 |  |  |  | CCCCCCC1=C(c2ccccc2)[C@]2(Nc3cccc(C)c3C)CCC[C@@H]2C1 (relative stereo) |
| 50 | 7.66 | 7.52 | 95 |  |  |  | CCC/C=C(\CCC)C1=C(CCCC)[C@]2(Nc3ccccc3)CCC[C@@H]2C1 (relative stereo) |
| 50 | 7.92 | 8.00 | 90 |  |  |  | CCC/C=C(\CCC)C1=C(C2CCCCC2)[C@]2(Nc3ccccc3)CCC[C@@H]2C1 (relative stereo) |
